{"source": "ChEMBL document CHEMBL1154729", "about": "“Discovery of novel antitubercular 2,10-dihydro-4aH-chromeno[3,2-c]pyridin-3-yl derivatives” (Eur J Med Chem, 2010)"}
{"tested_on": "Mycobacterium tuberculosis", "test": "Antimycobacterial activity against multidrug-resistant Mycobacterium tuberculosis by agar dilution method", "assay_type": "functional", "summary_of_the_method": "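Agar dilution MIC on Middlebrook 7H11 agar supplemented with OADC, following NCCLS-like procedure; determined in duplicate.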", "units": {"MIC": "µM"}}
{"smiles": "NNC(=O)c1ccncc1", "note": "[ISONIAZID]", "MIC": 45.6}
{"smiles": "O=C(NCC1=C[C@@H]2Oc3ccccc3C(=O)C2=CN1c1ncc(Br)cc1Br)c1ccc(Cl)cc1", "MIC": 2.95}
{"smiles": "Cc1cccnc1N1C=C2C(=O)c3ccccc3O[C@H]2C=C1CNC(=O)c1ccc(Cl)cc1", "MIC": 3.4}
{"smiles": "CCc1ccc(C(=O)NCC2=C[C@@H]3Oc4ccccc4C(=O)C3=CN2c2ncccc2C)cc1", "MIC": 0.07}
{"smiles": "Cc1cccnc1N1C=C2C(=O)c3ccccc3O[C@H]2C=C1CNC(=O)c1ccc2ccccc2c1", "MIC": 0.42}
{"smiles": "Cc1ccc(C(=O)NCC2=C[C@@H]3Oc4ccccc4C(=O)C3=CN2c2ncccc2C)cc1", "MIC": 1.78}
{"smiles": "CC[C@@H](CO)NCCN[C@@H](CC)CO", "note": "[ETHAMBUTOL]", "MIC": 122}
{"smiles": "Cc1cccnc1N1C=C2C(=O)c3ccccc3O[C@H]2C=C1CNC(=O)c1ccc(F)cc1", "MIC": 7.09}
{"smiles": "O=C(NCC1=C[C@@H]2Oc3ccccc3C(=O)C2=CN1c1ncc(Br)cc1Br)c1ccc(Cl)c(Cl)c1", "MIC": 4.91}
{"smiles": "Cc1ccc2ccc(C(=O)NCC3=C[C@@H]4Oc5ccccc5C(=O)C4=CN3c3ncccc3C)cc2c1", "MIC": 0.13}
{"smiles": "O=C(NCC1=C[C@@H]2Oc3ccccc3C(=O)C2=CN1c1ncc(Br)cc1Br)c1cccc(Cl)c1", "MIC": 2.6}
{"smiles": "CCc1ccc(C(=O)NCC2=C[C@@H]3Oc4ccccc4C(=O)C3=CN2c2ncc(Br)cc2Br)cc1", "MIC": 1.3}
{"smiles": "CO[C@H]1/C=C/O[C@@]2(C)Oc3c(C)c(O)c4c(O)c(c(/C=N/N5CCN(C)CC5)c(O)c4c3C2=O)NC(=O)/C(C)=C\\C=C\\[C@H](C)[C@H](O)[C@@H](C)[C@@H](O)[C@@H](C)[C@H](OC(C)=O)[C@@H]1C", "note": "[RIFAMPIN]", "MIC": 3.79}
{"smiles": "Cc1ccc2ccc(C(=O)NCC3=C[C@@H]4Oc5ccccc5C(=O)C4=CN3c3ncc(Br)cc3Br)cc2c1", "MIC": 0.61}
{"smiles": "Cc1cccnc1N1C=C2C(=O)c3ccccc3O[C@H]2C=C1CNC(=O)c1ccccc1", "MIC": 3.68}
{"smiles": "O=C(NCC1=C[C@@H]2Oc3ccccc3C(=O)C2=CN1c1ncc(Br)cc1Br)c1ccc2ccccc2c1", "MIC": 5.04}
{"smiles": "COc1ccc(C(=O)NCC2=C[C@@H]3Oc4ccccc4C(=O)C3=CN2c2ncccc2C)cc1", "MIC": 3.44}
{"smiles": "Cc1cccnc1N1C=C2C(=O)c3ccccc3O[C@H]2C=C1CNC(=O)c1cccc(Cl)c1", "MIC": 1.7}
{"tested_on": "not listed separately", "test": "Selectivity index, ratio of IC50 for african green monkey Vero cells to MIC for multidrug-resistant Mycobacterium tuberculosis", "assay_type": "functional"}
{"smiles": "CCc1ccc(C(=O)NCC2=C[C@@H]3Oc4ccccc4C(=O)C3=CN2c2ncccc2C)cc1", "Selectivity Index": 1977}
